Entries after “also recorded” stand apart in the source; their conditions may differ. Like-named read-outs stand apart in the source and are kept apart here.
Key:
[1] = tested on: A549 cells; assay: MTT cytotoxicity assay against the A549 lung cancer cell line; assay type: cell-based, human; conditions: for cytotoxic activity compared with cisplatin: MTT
Summary of the method: (§1)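 Cells (A549 or NIH-3T3) were seeded at 5 × 10^3 per well and grown 24 h at 37 °C, 5% CO2, then given increasing concentrations for 24 h and 48 h. DMSO/medium served as negative control and cisplatin as standard. MTT (5 mg mL−1 stock) was added for 4 h at 37 °C, formazan was dissolved in DMSO, and A595 was read. Triplicate means were used; IC50 came from dose–response inhibition curves.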

[2] = tested on: NIH-3T3 cells; assay: MTT cytotoxicity assay in non-cancerous NIH-3T3 cells; assay type: cell-based, mouse; conditions: for IC50: Mus musculus; for cytotoxic effect on non-cancerous NIH-3T3 cells (in words): NIH-3T3 mouse embryonic fibroblast, treatment up to 48 h
Summary of the method: as §1

[3] = tested on: A549 cells; assay: Intracellular ROS generation; assay type: cell-based, human; conditions: IC50 concentrations, DCFH-DA, 0-24 h
Summary of the method: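 Cells were seeded at 3.0 × 10^4 cells per mL in 24-well plates for 24 h, then dosed at 24 h IC50 concentrations with added 100 μM H2O2 solution. After 10 μM DCFH-DA solution was added, plates were held 10 min in the dark. DCF fluorescence (ex 488/em 510 nm) was read at 0, 2, 4, 6, 8, 12 and 24 h and expressed as fold change versus untreated control. Triplicates, mean ± SD.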

[4] = tested on: A549 cells; assay: AO/EB and Hoechst 33258 staining assay; assay type: cell-based, human; conditions: A549 cells treated at respective IC50 concentration, 24 h and 48 h
Summary of the method: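 A549 cells were seeded at 5 × 10^4 per well and grown 24 h at 37 °C, 5% CO2, then exposed at the respective IC50 concentration for 24 h and 48 h, alongside untreated and cisplatin controls. Staining used either AO/EB solution (100 μg per mL each) or Hoechst 33258 solution (100 μg per mL). Cells were examined and counted by fluorescence microscopy within 20 min.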

[5] = NIH3T3, 24 h, read-out: IC50 at 24 h
[6] = NIH3T3, 48 h, read-out: IC50 at 48 h

Row | Compound | cytotoxic activity compared with cisplatin [1] | IC50 [2, 5] | IC50 [2, 6] | cytotoxic effect on non-cancerous NIH-3T3 cells (in words) [2] | DCF fluorescent intensity compared with the untreated control group [3] | apoptosis induction (AO/EB and Hoechst staining) [4] | fold higher activity at 48 h than at 24 h ([1]; IC50 at 48 h vs 24 h) | reduction in cell viability ([1]; at 24 and 48 h)
1 | Cc1cc(C)c(C2CN(C)C3(C(=O)Nc4ccccc43)C2C(=O)c2ccc(Br)cc2)c(C)c1 (stereo not drawn) [4d, 3′-(4-Bromobenzoyl)-4′-mesityl-1′-methylspiro[indoline-3,2′-pyrrolidin]-2-one] | better activity than cisplatin | > 100 µM | > 100 µM |  |  |  |  | 
2 | Cc1cc(C)c(C2C3CCCN3C3(C(=O)Nc4ccccc43)C2C(=O)c2ccc(F)cc2)c(C)c1 (stereo not drawn) [5b, 2′-(4-Fluorobenzoyl)-1′-mesityl-1′,2′,5′,6′,7′,7a′-hexahydrospiro[indoline-3,3′-pyrrolizin]-2-one] | better activity than cisplatin | > 100 µM | 69.9 ± 1.3 µM |  |  |  |  | 
3 | Cc1ccc(C(=O)C2C(c3c(C)cc(C)cc3C)C3CCCN3C23C(=O)Nc2ccccc23)cc1 (stereo not drawn) [5e, 1′-Mesityl-2′-(4-methylbenzoyl)-1′,2′,5′,6′,7′,7a′-hexahydrospiro[indoline-3,3′-pyrrolizin]-2-one] |  | > 100 µM | > 100 µM | non-cytotoxic; also recorded: no cytotoxic effects | Not much difference | higher number of early and late apoptotic cells; also recorded: apoptosis-inducing capabilities |  | 
4 | Cc1cc(C)c(C2C3CCCN3C3(C(=O)Nc4ccccc43)C2C(=O)c2cccc(Cl)c2)c(C)c1 (stereo not drawn) [5f, 2′-(3-Chlorobenzoyl)-1′-mesityl-1′,2′,5′,6′,7′,7a′-hexahydrospiro[indoline-3,3′-pyrrolizin]-2-one] |  | > 100 µM | > 100 µM | non-cytotoxic; also recorded: no cytotoxic effects | Not much difference | higher number of early and late apoptotic cells; also recorded: apoptosis-inducing capabilities; also recorded: induces apoptosis | ~13 fold | 
5 | Cc1cc(C)c(C2C3CCCN3C3(C(=O)Nc4ccccc43)C2C(=O)c2ccccc2)c(C)c1 (stereo not drawn) [5a, 2′-Benzoyl-1′-mesityl-1′,2′,5′,6′,7′,7a′-hexahydrospiro[indoline-3,3′-pyrrolizin]-2-one] | better activity than cisplatin | > 100 µM | 72 ± 4.45 µM |  |  |  |  | 
6 | N.N.[Cl][Pt][Cl] [Cisplatin, cisplatin, reference compound] |  |  |  |  |  | distinct changes as an indication of apoptosis and cell death |  | 
7 | Cc1cc(C)c(C2CN(C)C3(C(=O)Nc4ccccc43)C2C(=O)c2cccc(Cl)c2)c(C)c1 (stereo not drawn) [4f, 3′-(3-Chlorobenzoyl)-4′-mesityl-1′-methylspiro[indoline-3,2′-pyrrolidin]-2-one] |  | > 100 µM | > 100 µM |  |  |  |  | No substantial reduction in cell viability
8 | Cc1ccc(C(=O)C2C(c3c(C)cc(C)cc3C)CN(C)C23C(=O)Nc2ccccc23)cc1 (stereo not drawn) [4e, 4′-Mesityl-1′-methyl-3′-(4-methylbenzoyl)spiro[indoline-3,2′-pyrrolidin]-2-one] | better activity than cisplatin | > 100 µM | > 100 µM |  | Not much difference |  |  | 
9 | Cc1cc(C)c(C2CN(C)C3(C(=O)Nc4ccccc43)C2C(=O)c2ccc(F)cc2)c(C)c1 (stereo not drawn) [4b, 3′-(4-Fluorobenzoyl)-4′-mesityl-1′-methylspiro[indoline-3,2′-pyrrolidin]-2-one] |  | > 100 µM | 32.8 ± 5.95 µM |  | Not much difference |  |  | 
10 | Cc1cc(C)c(C2C3CCCN3C3(C(=O)Nc4ccccc43)C2C(=O)c2ccc(Cl)cc2)c(C)c1 (stereo not drawn) [5c, 2′-(4-Chlorobenzoyl)-1′-mesityl-1′,2′,5′,6′,7′,7a′-hexahydrospiro[indoline-3,3′-pyrrolizin]-2-one] | better activity than cisplatin | > 100 µM | 72.1 ± 0.95 µM |  | Not much difference |  |  | 
11 | Cc1cc(C)c(C2CN(C)C3(C(=O)Nc4ccccc43)C2C(=O)c2ccccc2)c(C)c1 (stereo not drawn) [4a, 3′-Benzoyl-4′-mesityl-1′-methylspiro[indoline-3,2′-pyrrolidin]-2-one] |  | > 100 µM | 25.4 ± 3.74 µM |  | Not much difference | apoptosis-inducing capabilities |  | 
12 | Cc1cc(C)c(C2CN(C)C3(C(=O)Nc4ccccc43)C2C(=O)c2ccc(Cl)cc2)c(C)c1 (stereo not drawn) [4c, 3′-(4-Chlorobenzoyl)-4′-mesityl-1′-methylspiro[indoline-3,2′-pyrrolidin]-2-one] | better activity than cisplatin | > 100 µM | > 100 µM |  |  |  |  | 
13 | Cc1cccc(C(=O)C2C(c3c(C)cc(C)cc3C)CN(C)C23C(=O)Nc2ccccc23)c1 (stereo not drawn) [4g, 4′-Mesityl-1′-methyl-3′-(3-methylbenzoyl)spiro[indoline-3,2′-pyrrolidin]-2-one] |  | > 100 µM | 75.3 ± 0.94 µM |  | Not much difference |  |  | 
14 | Cc1cccc(C(=O)C2C(c3c(C)cc(C)cc3C)C3CCCN3C23C(=O)Nc2ccccc23)c1 (stereo not drawn) [5g, 1′-Mesityl-2′-(3-methylbenzoyl)-1′,2′,5′,6′,7′,7a′-hexahydrospiro[indoline-3,3′-pyrrolizin]-2-one] | better activity than cisplatin | > 100 µM | > 100 µM |  |  |  |  | 
15 | Cc1cc(C)c(C2C3CCCN3C3(C(=O)Nc4ccccc43)C2C(=O)c2ccc(Br)cc2)c(C)c1 (stereo not drawn) [5d, 2′-(4-Bromobenzoyl)-1′-mesityl-1′,2′,5′,6′,7′,7a′-hexahydrospiro[indoline-3,3′-pyrrolizin]-2-one] | better activity than cisplatin | > 100 µM | 42.9 ± 1.51 µM |  |  |  |  | 
